The values that follow come from paper PMC5097029 (Biochimica et biophysica acta, 2016).

One series relates to Jurkat T leukemia cells. Put plainly: MTT cytotoxicity assay, Jurkat cells. Format: cell-based, human. Conditions: for effect of pan-caspase inhibitor BOC-D-FMK on induced cell death: BOC-D-FMK 40 μM.
Series [1] concerns Jurkat T-ALL cells. Put plainly: Propidium iodide uptake, Jurkat. Format: cell-based, human. Conditions: 25 μM, 5 or 10 min. The procedure, abridged:
(§1)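 Jurkat or MDA-MB-231 cells (5 × 10⁵) were exposed to test compound or vehicle. PI (10 μg/ml final) was added 5 min before flow cytometry, and mean channel fluorescence was recorded. For Jurkat, exposure lasted 5 or 10 min, with n=3.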

The subject of series [2] is leukemia cells (Jurkat, THP-1). Format: cell-based, human. Conditions: read-out: IC50 toward leukemia cells.
The subject of series [3] is Jurkat T-ALL cells. Put plainly: LDH-release time course, Jurkat cells. Format: cell-based, human. The procedure, abridged: (§2)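 Jurkat cells or PBMCs (density-gradient isolated from healthy donors' venous blood) were cultured at 37°C, 5% CO₂, with test compound over a time course. Supernatants taken at each time point were assayed for LDH activity with a commercial kit. Percent cytotoxicity = (E−N)/(P−N)×100, with vehicle as negative and Triton X-100 as positive control. Values are the mean of 3 independent experiments ± SEM.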

The next series relates to HOPC myeloma cells. Format: cell-based, mouse. The following applies: read-out: IC50 toward myeloma cells.
The test system of series [4] is Paclitaxel-resistant MCF7-TX400 cells. Put plainly: Trypan blue exclusion, MCF7 and MCF7-TX400. The following applies: 24 h. Format: cell-based, human. The procedure, abridged: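 MCF7 and paclitaxel-resistant MCF7-TX400 cells were maintained in DMEM/10% FBS at 10% CO₂ for ≤30 passages. They were cultured with or without test compound for 24 h, and viability was scored by trypan blue exclusion counts. Values are the mean of 3 independent experiments ± SEM.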

Another series relates to PBMCs. Put plainly: MTT cytotoxicity assay, normal PBMCs. Format: cell-based, human. Conditions: read-out: IC50 to PBMC; normal cells (PBMC). On the technique in general: Tetrazolium dyes change colour on reduction, which living cells bring about.
A short description of series [5]: MTT cytotoxicity assay, normal PBMCs. The following applies: % Cytotoxicity, PBMCs, MTT, 24 h, mean ± SEM. Format: cell-based, human.
A short description of series [6]: Calcein leakage from large unilamellar vesicles. Conditions: 20 min; for calcein leakage (membrane disruption) from LUVs: LUVs of 100% anionic lipid POPS; for calcein leakage from LUVs as lipid composition became less negatively charged: greater proportion of zwitterionic lipid POPC. The procedure, abridged: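 LUVs were made from POPC/POPS films (1 mg total lipid) hydrated in 10 mM Tris, 150 mM NaCl, 1 mM EDTA, pH 7.4, with 70 mM calcein. Suspensions were freeze-thawed five times, extruded 15 times through 100 nm filters, and cleared of free dye on Sephadex G-50. Vesicles were diluted to 10 μM final lipid, given peptide at set peptide:lipid molar ratios and held ~20 min at room temperature. Ex 490/em 520 was read against 1% Triton X-100 and water controls. Samples were run at least in duplicate per preparation; values are the mean of three experiments ± SD.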

Series [7] relates to MDA-MB-231 breast cancer cells. Put plainly: MTT cytotoxicity assay, MDA-MB-231 cells. Format: cell-based, human. The following applies: read-out: IC50 in MDA-MB-231 breast cancer cells; C-terminal amide form.
Series [8] is described as follows: MTT cytotoxicity assay, MDA-MB-231 cells. The following applies: % Cytotoxicity, MTT, 24 h, mean ± SEM. Format: cell-based, human.
The next series has as its system primary PBMCs. Put plainly: LDH-release time course, PBMCs. Format: cell-based, human. The method in brief: as §2
Series [9] is described as follows: MTT cytotoxicity assay, primary HMECs. Format: cell-based, human. The following applies: % Cytotoxicity, 24 h, mean ± SEM. The procedure, abridged: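 Primary HMECs (MEGM-maintained, ≤6 passages) were seeded at 2 × 10⁵ cells/ml 24 h before treatment. They were exposed for 24 h at 2.5% final FBS, 37°C, 10% CO₂. MTT ([…] final) was added for the last 2 h, with 1% Triton X-100 as the 100%-death control. Formazan was dissolved in DMSO and OD 490 read. Cytotoxicity = (E−N)/(P−N)×100 against vehicle and Triton controls; values are the mean of 3 independent experiments ± SEM.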

Series [10] is described as follows: MTT cytotoxicity assay, Jurkat cells. Format: cell-based, human. The following applies: % Cytotoxicity, Jurkat, MTT, 24 h, mean ± SEM.
Series [11] deals with 4T1 mouse mammary carcinoma. Put plainly: 4T1 mammary carcinoma model in BALB/c mice. Format: in vivo. Conditions: IP, gemcitabine 60 mg/kg Q7D, Mastoparan 6 mg/kg Q2D, from day 5.
The test system of the next series is Jurkat cells. Put plainly: DNA laddering. Format: cell-based, human. Conditions: 0.1-25 μM, 4 h. The method in brief:
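Jurkat cells (RPMI 1640, 5% CO₂, 37°C) were exposed to test compound for 4 h, alongside medium, vehicle and 50 μM etoposide (4 h or 24 h) controls. DNA was extracted with a kit and run on a 0.8% agarose gel to look for laddering.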

Series [12] deals with cancer cells and normal cells. Put plainly: Specificity factor: IC50 in cancer cells versus normal cells. Format: cell-based. The following applies: depending on the cancer cell line and the normal cell compared.
In a further series the test system is human erythrocytes. Put plainly: Hemolysis assay. Format: cell-based. Conditions: screen of 24 short cationic peptides.
The nature of the next series: Hemolysis assay. Format: cell-based, human. The following applies: % Hemolysis, human erythrocytes, 4 h, mean ± SEM.
In series [13] the test system is breast cancer cells (MDA-MB-231, SKBR3, MDA-MB-468, T47D, 4T1). Format: cell-based, human; mouse. The following applies: read-out: IC50 toward breast cancer cells.
In series [14] the test system is Jurkat T-ALL cells. Put plainly: Combination with chemotherapeutic agents, MTT assay 72 h. Format: cell-based, human. The method in brief: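 Jurkat cells in RPMI 1640 (2.5% FBS final), seeded at 5 × 10⁵ cells/ml just before treatment. Increasing concentrations of a chemotherapeutic agent, with or without test peptide fixed at 4.5 μM, for 72 h at 37°C, 5% CO₂. MTT added at […] final for the last 2 h; DMSO-solubilised formazan read at 490 nm. Percent cytotoxicity scaled between vehicle and 1% Triton X-100; mean of 3 independent experiments ± SEM.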

The test system of series [15] is MDA-MB-231 breast cancer cells. Put plainly: Propidium iodide uptake, MDA-MB-231. Format: cell-based, human. The method in brief: as §1
Where [16] appears, read: Mastoparan 4.5 μM (IC10) with vinblastine, Jurkat, MTT 72 h.

“And” between values parts separate entries of the source, which are not always exact repeats. Equal entries are not always repeated. Ends that are not written are not given here.

As for `COc1cc([C@@H]2c3cc4c(cc3[C@@H](O[C@@H]3O[C@@H]5CO[C@@H](C)O[C@H]5[C@H](O)[C@H]3O)[C@H]3COC(=O)[C@H]23)OCO4)cc(OC)c1O` [etoposide, reference compound], in the series on Jurkat T leukemia cells (Jurkat, MTT 24 h), the “effect of pan-caspase inhibitor BOC-D-FMK on induced cell death” value was “significantly reduced”.
A word on the IC50: it is the concentration that gives 50% inhibition. Regarding `CC[C@H](C)[C@H](N)C(=O)N[C@@H](CC(N)=O)C(=O)N[C@@H](CC(C)C)C(=O)N[C@@H](CCCCN)C(=O)N[C@@H](C)C(=O)N[C@@H](CC(C)C)C(=O)N[C@@H](C)C(=O)N[C@@H](C)C(=O)N[C@@H](CC(C)C)C(=O)N[C@@H](C)C(=O)N[C@@H](CCCCN)C(=O)N[C@@H](CCCCN)C(=O)N[C@H](C(=O)N[C@@H](CC(C)C)C(N)=O)[C@@H](C)CC` [Mastoparan, INLKALAALAKKIL-NH2], the “PI uptake (membrane integrity)” value (in the series with Jurkat T-ALL cells [1]; in [15]) was “rapid PI uptake” each time. Moreover, the IC50 is 8 to 9.2 µM in series [2]; approximately 11 µM with HOPC myeloma cells; 48 µM in the series with PBMCs; 22 µM in series [7]; 9.1 µM in the series on Jurkat T leukemia cells (read-out: IC50 in Jurkat T-ALL cells, C-terminal amide form); 20 to 24 µM in series [13]. The “time at which cytotoxicity peaked” value in the series on Jurkat T-ALL cells [3] and with primary PBMCs was 8 h each time. The “toxicity to MCF7-TX400 cells compared with parental MCF7 cells” value in series [4] is recorded as “as toxic”. Further, the cytotoxicity in series [5] (10 μM Mastoparan) is 13 ± 5%; in series [5] (25 μM Mastoparan), 29 ± 7%; in [5] (50 μM Mastoparan), 49 ± 3%; in series [8] (MDA-MB-231, 10 μM Mastoparan), 20 ± 1%; in series [8] (MDA-MB-231, 25 μM Mastoparan) it was 62 ± 2%; in series [8] (MDA-MB-231, 50 μM Mastoparan), 96 ± 1%. Moreover, the cytotoxicity turned out to be 16 ± 1% in series [9] (10 μM Mastoparan); 37 ± 7% in series [9] (25 μM Mastoparan); 67 ± 14% in series [9] (50 μM Mastoparan); 64 ± 7% in [10] (10 μM Mastoparan); 95 ± 4% in series [10] (25 μM Mastoparan); 97 ± 1% in series [10] (50 μM Mastoparan). For the same molecule, the “calcein leakage (membrane disruption) from LUVs” value in series [6] was “caused membrane disruption”. Further, the “calcein leakage from LUVs as lipid composition became less negatively charged” value in [6] is given as “largely unchanged”. Moreover, the “effect of pan-caspase inhibitor BOC-D-FMK on induced cell death” value in the series on Jurkat T leukemia cells (Jurkat, MTT 24 h) is given as “not reversed”. In the series on Jurkat T leukemia cells (Jurkat, MTT 24 h), the “cytotoxic potency of amidated form compared with free carboxyl form” value was “significantly more potent”. Also, in the series with Jurkat T leukemia cells (Mastoparan-NH2 versus Mastoparan-COOH), the “fold more potent than Mastoparan-COOH” value was 8–11 fold. Also, the “tumour growth (tumour volume and mass) in comparison to saline-treated mice” value in [11] is “not statistically significant”. Moreover, the DNA laddering entry with Jurkat cells is “did not cause DNA laddering”. For the same molecule, the “specificity factor (selectivity index): fold-difference in the IC50 between cancer cells and normal cells” value in [12] was 2–6 fold. In addition, the “hemolytic activity in preliminary screen” value with human erythrocytes is given as “devoid of hemolytic activity”. Further, the hemolysis turned out to be 1 ± 1% in the series “Hemolysis assay” (10 μM Mastoparan), 2 ± 1% in the series “Hemolysis assay” (25 μM Mastoparan) and 7 ± 1% in “Hemolysis assay” (50 μM Mastoparan). Further, in the series with Jurkat T-ALL cells [14] (Jurkat T-ALL cells), the IC10 concentration turned out to be 4.5 µM. In addition, the “fold reduction of the EC50 of etoposide” value in the series with Jurkat T-ALL cells [14] (Mastoparan 4.5 μM (IC10) with etoposide, Jurkat, MTT 72 h) is on record as “approximately 2 fold”. Also, in the series with Jurkat T-ALL cells [14] (setting [16]), the “increase of vinblastine-mediated cytotoxicity” value is 10% and ~ 10%. Also, in the series with Jurkat T-ALL cells [14] (setting [16]), the ΔIC50 of vinblastine is recorded as ~ 1.2 fold.
`Nc1ccn([C@@H]2O[C@H](CO)[C@@H](O)C2(F)F)c(=O)n1` [gemcitabine, reference compound]: the “tumour growth (tumour volume and mass) in comparison to saline-treated mice” value in [11] was “not statistically significant”.
As for “INLKALAALAKKIL-COOH (INLKALAALAKKIL-OH) [Mastoparan-COOH, reference compound]”, in series [6], the “calcein leakage (membrane disruption) from LUVs” value is recorded as “caused membrane disruption” and the “calcein leakage from LUVs as lipid composition became less negatively charged” value is “significantly reduced”.
